In ChEMBL document CHEMBL1275449, “Potent in vitro antifungal activities of naturally occurring acetylenic acids” (Antimicrob Agents Chemother, 2008):
Values after ≈ are worked out from the molar mass of the structure shown.

Columns and labels:
Aspergillus fumigatus [1] = assay: Antifungal activity against Aspergillus fumigatus ATCC 204305 after 48 h by CLSI method; details: ATCC 204305, 48 h
Candida albicans [2] = assay: Antifungal activity against Candida albicans ATCC 14053 after 48 hrs by CLSI method; assay type: functional, organism-based; details: ATCC 14053, 48 h
In short: (§1)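 CLSI broth microdilution. Colonies from 24–72 h SD agar suspended in saline and sized by OD630 standard curve. Inoculum 1.5 × 10³ CFU/ml (final) in RPMI 1640 (0.2% dextrose, 0.03% glutamine, 0.165 M MOPS, pH 7.0). Twofold dilutions (11 levels) from 20% DMSO-saline, in duplicate. 35°C for 48 h, OD530 read before and after. IC50 fitted from % growth. MIC: no detectable growth. MFC: subculture onto SD agar.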

Candida albicans [3] = assay: Antifungal activity against Fluconazole resistant Candida albicans clinical isolate 17 after 48 hrs by CLSI method; assay type: functional, organism-based
In short: as §1

Candida tropicalis = assay: Antifungal activity against Candida tropicalis ATCC 750 after 48 hrs by CLSI method; assay type: functional, organism-based; details: ATCC 750, 48 h
In short: (§2)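 Yeast suspensions made from 3-5 colonies off 24-72 h SD agar plates in saline. They were diluted by OD630 standard curve in RPMI 1640 (0.2% dextrose, 0.03% glutamine, 0.165 M MOPS, pH 7.0) to 1.5 × 10³ CFU/ml. Twofold dilutions (11 concentrations, 20% DMSO-saline) run in duplicate. OD530 read before and after 35°C, 48 h. Line values are top test concentrations; no-growth endpoints give MIC/MFC.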

SK-MEL = assay: Cytotoxicity against human SK-MEL cells up to 32 uM by neutral red method; assay type: cell-based
In short: (§3)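 Neutral red uptake cytotoxicity, top concentration 32 μM.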

Candida albicans [4] = assay: Antifungal activity against Candida albicans ATCC 60193 after 48 hrs by CLSI method; assay type: functional, organism-based; details: ATCC 60193, 48 h
In short: as §1

Candida albicans [5] = assay: Antifungal activity against Fluconazole resistant Candida albicans clinical isolate 1 after 48 hrs by CLSI method; assay type: functional, organism-based
In short: as §1

Candida albicans [6] = assay: Antifungal activity against Candida albicans ATCC 200955 after 48 hrs by CLSI method; assay type: functional, organism-based; details: ATCC 200955, 48 h
In short: as §1

KB = assay: Cytotoxicity against human KB cells up to 32 uM by neutral red method; assay type: cell-based
In short: as §3

[7] = tested on: Trichophyton mentagrophytes; assay: Antifungal activity against Trichophyton mentagrophytes ATCC MYA-4439 by CLSI method; assay type: functional, organism-based
In short: (§4)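 Growth scraped from 1- to 6-week-old potato dextrose slants and filtered through Miracloth. Diluted in 5% Alamar blue-RPMI 1640 (MOPS pH 7.0) to 2.7 × 10⁴ CFU/ml. Eleven twofold dilutions in duplicate. Fluorescence at 544 nm excitation/590 nm emission read before and after 35°C, 5 days. IC50 fitted from percent growth. MIC taken as no detectable growth; MFC from clear or blue wells plated on PD agar.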

Candida albicans [8] = assay: Antifungal activity against Candida albicans ATCC 90028 after 48 hrs by CLSI method; assay type: functional, organism-based; details: ATCC 90028, 48 h
In short: as §1

Vero = assay: Cytotoxicity against African green monkey Vero cells up to 32 uM by neutral red method; assay type: cell-based; details: chlorocebus sabaeus
In short: as §3

Trichophyton rubrum [9] = assay: Antifungal activity against Trichophyton rubrum ATCC 10218 by CLSI method; assay type: functional, organism-based
In short: as §4

BT-549 = assay: Cytotoxicity against human BT549 cells up to 32 uM by neutral red method; assay type: cell-based
In short: as §3

LLC-PK1 = assay: Cytotoxicity against pig LLC-PK1 cells up to 32 uM by neutral red method; assay type: cell-based, Sus scrofa
In short: as §3

Candida albicans [10] = assay: Antifungal activity against Candida albicans ATCC 32354 after 48 hrs by CLSI method; assay type: functional, organism-based; details: ATCC 32354, 48 h
In short: as §1

[11] = tested on: Trichophyton mentagrophytes; assay: Antifungal activity against Trichophyton mentagrophytes ATCC 9533 by CLSI method; assay type: functional, organism-based
In short: as §4

Cryptococcus neoformans [12] = assay: Antifungal activity against Cryptococcus neoformans ATCC 66031 after 72 hrs by CLSI method; assay type: functional, organism-based; details: ATCC 66031, 72 h
In short: (§5)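 SD broth replaced RPMI because growth in RPMI was poor; other CLSI conditions were kept. Inoculum was 1.5 × 10³ CFU/ml from colonies on SD agar, checked by plating. Twofold serial dilutions (11 concentrations) in 20% DMSO-saline were tested in duplicate. OD530 was read before and after incubation at 35°C for 72 h. Percent growth gave IC50; the MIC is the lowest concentration with no detectable growth.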

Pichia kudriavzevii = assay: Antifungal activity against Candida krusei ATCC 6258 after 48 hrs by CLSI method; assay type: functional, organism-based; details: ATCC 6258, 48 h
In short: (§6)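 Candida inocula came from 24–72-h SD agar colonies suspended in saline. They were diluted by OD630 standard curve into RPMI 1640 (0.2% dextrose, 0.03% glutamine, 0.165 M MOPS, pH 7.0) to 1.5 × 10³ CFU/ml. Compounds were run as 11 twofold dilutions in 20% DMSO-saline, in duplicate, at 35°C for 48 h, with OD530 read before and after. Percent growth at the top concentration, IC50, MIC, and MFC (SD agar plating) were derived.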

Aspergillus fumigatus [13] = assay: Antifungal activity against Aspergillus fumigatus ATCC 90906 after 48 h by CLSI method; details: ATCC 90906, 48 h
Trichophyton rubrum [14] = assay: Antifungal activity against Trichophyton rubrum ATCC MYA-4438 by CLSI method; assay type: functional, organism-based
In short: as §4

SK-OV-3 = assay: Cytotoxicity against human SKOV3 cells up to 32 uM by neutral red method; assay type: cell-based
In short: as §3

Aspergillus niger = assay: Antifungal activity against Aspergillus niger ATCC 16404 after 48 h by CLSI method; details: ATCC 16404, 48 h
Aspergillus flavus = assay: Antifungal activity against Aspergillus flavus ATCC 204304 after 48 h by CLSI method; details: ATCC 204304, 48 h
Nakaseomyces glabratus = assay: Antifungal activity against Candida glabrata ATCC 90030 after 48 hrs by CLSI methodCandida glabrata; assay type: functional, organism-based; details: ATCC 90030, 48 h
In short: as §6

Cryptococcus neoformans [15] = assay: Antifungal activity against Cryptococcus neoformans ATCC 90113 after 72 hrs by CLSI method; assay type: functional, organism-based; details: ATCC 90113, 72 h
In short: as §5

Candida parapsilosis = assay: Antifungal activity against Candida parapsilosis ATCC 22019 after 48 hrs by CLSI method; assay type: functional, organism-based; details: Lodderomyces parapsilosis, ATCC 22019, 48 h
In short: as §2

CCCCCCCCCCCCC#CCCCCC(=O)O [6-NONADECYNOIC ACID]
IC50 (Aspergillus fumigatus [1]): 1100 nM
MIC (Aspergillus fumigatus [1]): 2.7 µM (≈ 0.795 µg/mL)
IC50 (Candida albicans [2]): 800 nM
MFC (Candida albicans [2]): 2.7 µM (≈ 0.795 µg/mL)
MIC (Candida albicans [2]): 1.3 µM (≈ 0.383 µg/mL)
IC50 (Candida albicans [3]): 1500 nM
MIC (Candida albicans [3]): 8 µM (≈ 2.36 µg/mL)
IC50 (Candida tropicalis): 5200 nM
Activity (SK-MEL): Non-toxic
IC50 (Candida albicans [4]): 1600 nM
MIC (Candida albicans [4]): 2.7 µM (≈ 0.795 µg/mL)
MIC (Candida albicans [5]): 2.7 µM (≈ 0.795 µg/mL)
IC50 (Candida albicans [6]): 900 nM
MIC (Candida albicans [6]): 1.3 µM (≈ 0.383 µg/mL)
Activity (KB): Non-toxic
IC50 [7]: 400 nM
MFC [7]: 0.7 µM (≈ 0.206 µg/mL)
MIC [7]: 0.7 µM (≈ 0.206 µg/mL)
IC50 (Candida albicans [8]): 1300 nM
MIC (Candida albicans [8]): 2.7 µM (≈ 0.795 µg/mL)
Activity (Vero): Non-toxic
IC50 (Trichophyton rubrum [9]): 1000 nM
MFC (Trichophyton rubrum [9]): 5.3 µM (≈ 1.56 µg/mL)
MIC (Trichophyton rubrum [9]): 2 µM (≈ 0.589 µg/mL)
Activity (BT-549): Non-toxic
Activity (LLC-PK1): Non-toxic
IC50 (Candida albicans [10]): 1600 nM
MIC (Candida albicans [10]): 8 µM (≈ 2.36 µg/mL)
IC50 [11]: 900 nM
MFC [11]: 2.7 µM (≈ 0.795 µg/mL)
MIC [11]: 2 µM (≈ 0.589 µg/mL)
IC50 (Cryptococcus neoformans [12]): 1100 nM
IC50 (Pichia kudriavzevii): 4100 nM
MIC (Pichia kudriavzevii): 10.6 µM (≈ 3.12 µg/mL)
IC50 (Aspergillus fumigatus [13]): 1400 nM
MIC (Aspergillus fumigatus [13]): 6.6 µM (≈ 1.94 µg/mL)
IC50 (Trichophyton rubrum [14]): 600 nM
MIC (Trichophyton rubrum [14]): 3.3 µM (≈ 0.972 µg/mL)
Activity (SK-OV-3): Non-toxic

CC(=O)N1CCN(c2ccc(OCC3COC(Cn4ccnc4)(c4ccc(Cl)cc4Cl)O3)cc2)CC1 (configuration not stated) [KETOCONAZOLE]
IC50 (Aspergillus fumigatus [1]): 2700 nM
MIC (Aspergillus fumigatus [1]): 4.7 µM (≈ 2.5 µg/mL)
IC50 (Aspergillus niger): 6000 nM
MIC (Aspergillus niger): 9.4 µM (≈ 5 µg/mL)
IC50 (Candida albicans [2]): 10 nM
MIC (Candida albicans [2]): 0.02 µM (≈ 0.0106 µg/mL)
IC50 (Candida albicans [3]): 300 nM
IC50 (Candida tropicalis): 40 nM
MIC (Candida tropicalis): 0.19 µM (≈ 0.101 µg/mL)
IC50 (Candida albicans [4]): 10 nM
MIC (Candida albicans [4]): 0.02 µM (≈ 0.0106 µg/mL)
IC50 (Aspergillus flavus): 2800 nM
MIC (Aspergillus flavus): 4.7 µM (≈ 2.5 µg/mL)
IC50 (Nakaseomyces glabratus): 700 nM
MIC (Nakaseomyces glabratus): 4.7 µM (≈ 2.5 µg/mL)
IC50 (Candida albicans [5]): < 10 nM
MIC (Candida albicans [5]): 0.1 µM (≈ 0.0531 µg/mL)
IC50 (Candida albicans [6]): < 10 nM
MIC (Candida albicans [6]): 0.01 µM (≈ 0.00531 µg/mL)
IC50 [7]: 100 nM
MIC [7]: 0.7 µM (≈ 0.372 µg/mL)
IC50 (Candida albicans [8]): < 10 nM
MIC (Candida albicans [8]): 0.01 µM (≈ 0.00531 µg/mL)
IC50 (Trichophyton rubrum [9]): 20 nM
MIC (Trichophyton rubrum [9]): 0.04 µM (≈ 0.0213 µg/mL)
IC50 (Cryptococcus neoformans [15]): 100 nM
MFC (Cryptococcus neoformans [15]): 1.2 µM (≈ 0.638 µg/mL)
MIC (Cryptococcus neoformans [15]): 0.3 µM (≈ 0.159 µg/mL)
IC50 (Candida albicans [10]): 10 nM
MIC (Candida albicans [10]): 0.03 µM (≈ 0.0159 µg/mL)
IC50 [11]: 200 nM
MIC [11]: 0.4 µM (≈ 0.213 µg/mL)
IC50 (Cryptococcus neoformans [12]): 20 nM
MFC (Cryptococcus neoformans [12]): 0.59 µM (≈ 0.314 µg/mL)
MIC (Cryptococcus neoformans [12]): 0.15 µM (≈ 0.0797 µg/mL)
IC50 (Pichia kudriavzevii): 400 nM
MIC (Pichia kudriavzevii): 1.1 µM (≈ 0.585 µg/mL)
IC50 (Candida parapsilosis): 40 nM
MIC (Candida parapsilosis): 0.13 µM (≈ 0.0691 µg/mL)
IC50 (Aspergillus fumigatus [13]): 3200 nM
MIC (Aspergillus fumigatus [13]): 7.1 µM (≈ 3.77 µg/mL)
IC50 (Trichophyton rubrum [14]): 10 nM
MIC (Trichophyton rubrum [14]): 0.08 µM (≈ 0.0425 µg/mL)
